Assay results taken from paper PMC3001191 (Cancer research, 2010).

Tests used:
^V600EBRAF in cells = settings: cited from earlier work
[1] = tested on: ^V600EBRAF purified kinase; settings: cited from earlier work
[2] = tested on: MEK and ERK phosphorylation in BRAF wild-type D35 melanoma cells; test: Western blotting of MAPK signaling; type: cell-based; settings: 24 h, concentrations up to 10 μM
Procedure, shortened: (§1)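 Cells in DMEM with 10% FBS were exposed to a concentration series for 24 h and lysed. Lysates were blotted for phospho-MEK1/2, MEK1, phospho-ERK1/2, ERK2 and cyclin D1. Detection used Alexa Fluor 680 and 800CW secondary antibodies, with quantification on an infrared scanner.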

CRAF = CRAF (Homo sapiens, UniProt P04049, Y340D/Y341D); test: Z'-LYTE SelectScreen kinase profiling; type: biochemical
Tolerability in mice = type: in vivo
BRAF = BRAF (Homo sapiens, UniProt P15056); test: Z'-LYTE SelectScreen kinase profiling; type: biochemical
^V600EBRAF = ^V600EBRAF (Homo sapiens, UniProt P15056, V600E); test: Z'-LYTE SelectScreen kinase profiling; type: biochemical
panel of 80 kinases = test: Selectivity profile against 80 kinase panel; type: biochemical, human; settings: 1 μM 1t
Procedure, shortened: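 Each of 80 kinases was screened at a single 1 µM concentration using the commercial SelectScreen panel under the provider's protocols. Results were expressed as percent inhibition of kinase activity, and kinases inhibited by >70% were singled out.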

VEGFR1 = VEGFR1 (Homo sapiens, UniProt P17948); test: Z'-LYTE SelectScreen kinase profiling; type: biochemical
VEGFR2 = VEGFR2 (Homo sapiens, UniProt P35968); test: Z'-LYTE SelectScreen kinase profiling; type: biochemical
SRC = SRC (Homo sapiens, UniProt P12931); test: Z'-LYTE SelectScreen kinase profiling; type: biochemical
[3] = tested on: ^G12VKRAS mutant human colorectal carcinoma SW620 xenografts; test: Therapy study, xenograft growth; type: in vivo, mice; settings: 20 mg/kg daily p.o. for 23 d
Procedure, shortened: (§2)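 Female Crl:CD1-Foxn1nu mice (>6 weeks) were implanted s.c. with 10^7 A375M or 7 × 10^6 SW620 cells. Tumors grew to 50–150 mm3, and groups of 8 were assigned by stratified tumor volume. Mice received 20 mg/kg/d by gavage (10 ml/kg, DMSO:water 1:19) or vehicle, for 24 d (A375M) or 23 d (SW620). Calipers measured tumors every 3-4 d, and mean volume ± SEM was plotted.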

[4] = tested on: MEK phosphorylation in SW620 xenografts; test: Pharmacodynamics, MEK phosphorylation in tumor xenografts; type: in vivo, mice; settings: single p.o. dose 20 mg/kg, 4 h, KRAS mutant SW620 tumors
Procedure, shortened: (§3)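 Female Crl:CD1-Foxn1nu mice (>6 weeks) were inoculated s.c. with 10^7 A375M or 7 × 10^6 SW620 cells. Tumors were grown to 50–150 mm3. Groups of 3-4 mice received one 20 mg/kg oral gavage dose or vehicle and were culled 4 h later. Tumors were snap-frozen, lysed in NP40 buffer and homogenised. Equal protein was probed by quantitative fluorescent Western blot for phospho-MEK1/2 and total MEK1.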

[5] = tested on: MEK and ERK phosphorylation in ^V600DBRAF WM266.4 cells; test: Western blotting of MAPK signaling; type: cell-based, human; settings: 24 h
Procedure, shortened: as §1

[6] = tested on: ^T529N,V600EBRAF-expressing Ba/F3 cells; test: DNA synthesis; type: cell-based; settings: Mus musculus, BaF3, 24 h, read-out: growth (DNA synthesis) inhibition
Procedure, shortened: (§4)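 Ba/F3 lines stably expressing the mutant BRAF were cultured in RPMI1640 with 10% FBS at 37 °C in 10% CO2. Cells (1-5 × 10^4 per well) were exposed to compound for 24 h, with 0.08 µCi [3H]-thymidine added per well for the last 4 h. Cells were then captured on glass-fibre filters and washed twice with PBS and twice with methanol. Incorporated label was counted by scintillation.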

SKMEL23 cells = test: SRB growth inhibition assay, cell line panel; type: cell-based, human
Procedure, shortened: (§5)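 Growth inhibition was measured by sulforhodamine B across a panel of melanoma, colon and breast cancer cell lines after 5 d continuous exposure. Seeding density was optimized per line to keep growth logarithmic. Curves used 10-point dilution series in quadruplicate and were fitted to give IC50/GI50. Lines were grouped by BRAF/RAS mutation status for comparison.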

^T529N,V600EBRAF = ^T529N,V600EBRAF (Homo sapiens, UniProt P15056, T529N/V600E); test: DELFIA kinase assay, gatekeeper mutant; type: biochemical; settings: at up to 10 μM
Procedure, shortened: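 Full-length recombinant BRAF construct carrying the gatekeeper and activating substitutions was tested in a 96-well DELFIA assay. The assay measured direct phosphorylation of bacterially produced GST-MEK at 100 µM ATP. Reactions ran in duplicate for 45 min at 20°C, within the linear range, across an 11-concentration response curve. Each value was the mean of 3 independent assays.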

p38γ = p38γ (Homo sapiens, UniProt P53778); test: Z'-LYTE SelectScreen kinase profiling; type: biochemical
[7] = tested on: cell lines in which BRAF is wildtype; test: SRB growth inhibition assay, cell line panel; type: cell-based, human; settings: 5 d exposure
Procedure, shortened: as §5

Pharmacokinetics in mice = type: in vivo; settings: for concentration at 18 h: po, 10 mg/kg
Procedure, shortened: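 Female BALB/cAnNCrl mice over 6 weeks old were dosed i.v. at 2 mg/kg (10 ml/kg, DMSO:Tween 20:water 10:1:89). Others received 10 mg/kg by oral gavage (10 ml/kg, DMSO:water 1:19). At 5 min (i.v. only), 15 and 30 min, and 1, 3, 6 and 18 h, 3 mice per point gave heparinized blood for plasma under isoflurane. Femoral muscle was also collected. Plasma levels were compared with the mean 5-d SRB GI50 of BRAF-mutant lines.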

COT = COT (Homo sapiens, UniProt P41279); test: Z'-LYTE SelectScreen kinase profiling; type: biochemical
FGFR1 = FGFR1 (Homo sapiens, UniProt P11362); test: Z'-LYTE SelectScreen kinase profiling; type: biochemical
[8] = tested on: MEK and ERK phosphorylation in KRAS mutant SW620 colorectal carcinoma cells; test: Western blotting of MAPK signaling; type: cell-based, human; settings: 24 h
Procedure, shortened: as §1

[9] = tested on: ^V600EBRAF A375M melanoma xenografts; test: Therapy study, xenograft growth; type: in vivo, mice; settings: 20 mg/kg q.d. p.o. for 24 d, on completion of the experiment, p<0.05
Procedure, shortened: as §2

[10] = tested on: ^V600EBRAF-expressing Ba/F3 cells; test: DNA synthesis; type: cell-based; settings: Mus musculus, BaF3, 24 h, read-out: growth (DNA synthesis) inhibition
Procedure, shortened: as §4

[11] = tested on: ^V600EBRAF mutant HT29 cells; test: SRB growth inhibition assay, cell line panel; type: cell-based, human
Procedure, shortened: as §5

PDGFRβ = PDGFRβ (Homo sapiens, UniProt P09619); test: Z'-LYTE SelectScreen kinase profiling; type: biochemical
SW620 cells = test: MTS cell proliferation assay; type: cell-based, human; settings: 72 h
Procedure, shortened: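 SW620 cells in DMEM with 10% FBS received a range of compound concentrations for 72 h. Proliferation was quantified with MTS reagent. Seeding density was optimized so growth stayed logarithmic throughout treatment. Wells were run in quadruplicate, and comparisons used a t-test.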

LCK = LCK (Homo sapiens, UniProt P06239); test: Z'-LYTE SelectScreen kinase profiling; type: biochemical
MET = MET (Homo sapiens, UniProt P08581); test: Z'-LYTE SelectScreen kinase profiling; type: biochemical
RET = RET (Homo sapiens, UniProt P07949); test: Z'-LYTE SelectScreen kinase profiling; type: biochemical
[12] = tested on: cancer cell lines harboring ^V600D/EBRAF mutations; test: SRB growth inhibition assay, cell line panel; type: cell-based, human; settings: 5 d exposure, ^V600D/EBRAF mutant lines
Procedure, shortened: as §5

[13] = tested on: WM266.4 (^V600DBRAF) cells; test: DNA synthesis; type: cell-based, human; settings: WM266.4 cells, 0.1 μM 1t for 24 h
Procedure, shortened: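 Cells were grown in DMEM with 10% FBS at 37 °C in 10% CO2. They were seeded at 10^5 per well in 6-well plates and treated with 0.1 µM compound for 24 h. DNA synthesis was measured with 0.8 µCi tritiated label per well. Cells were harvested by trypsinization and an aliquot was filter-captured and scintillation-counted as for suspension cells.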

[14] = tested on: ERK1/2 phosphorylation in WM266.4 cells; test: Phospho-ERK cell-based ELISA; set-up: species or system human; settings: cellular potency greater
[15] = tested on: MEK phosphorylation in A375M xenografts; test: Pharmacodynamics, MEK phosphorylation in tumor xenografts; type: in vivo, mice; settings: single oral dose of 20 mg/kg, 4 h, A375M tumors
Procedure, shortened: as §3

KIT = KIT (Homo sapiens, UniProt P10721); test: Z'-LYTE SelectScreen kinase profiling; type: biochemical
p38α = p38α (Homo sapiens, UniProt Q16539); test: Z'-LYTE SelectScreen kinase profiling; type: biochemical
PDGFRα = PDGFRα (Homo sapiens, UniProt P16234); test: Z'-LYTE SelectScreen kinase profiling; type: biochemical
[16] = continuous daily dosing 20 mg/kg in therapy experiments
[17] = female, BALB/cAnNCrl, mouse, plasma, iv, 2 mg/kg

Sequence of VEGFR2 (P35968 20-1356): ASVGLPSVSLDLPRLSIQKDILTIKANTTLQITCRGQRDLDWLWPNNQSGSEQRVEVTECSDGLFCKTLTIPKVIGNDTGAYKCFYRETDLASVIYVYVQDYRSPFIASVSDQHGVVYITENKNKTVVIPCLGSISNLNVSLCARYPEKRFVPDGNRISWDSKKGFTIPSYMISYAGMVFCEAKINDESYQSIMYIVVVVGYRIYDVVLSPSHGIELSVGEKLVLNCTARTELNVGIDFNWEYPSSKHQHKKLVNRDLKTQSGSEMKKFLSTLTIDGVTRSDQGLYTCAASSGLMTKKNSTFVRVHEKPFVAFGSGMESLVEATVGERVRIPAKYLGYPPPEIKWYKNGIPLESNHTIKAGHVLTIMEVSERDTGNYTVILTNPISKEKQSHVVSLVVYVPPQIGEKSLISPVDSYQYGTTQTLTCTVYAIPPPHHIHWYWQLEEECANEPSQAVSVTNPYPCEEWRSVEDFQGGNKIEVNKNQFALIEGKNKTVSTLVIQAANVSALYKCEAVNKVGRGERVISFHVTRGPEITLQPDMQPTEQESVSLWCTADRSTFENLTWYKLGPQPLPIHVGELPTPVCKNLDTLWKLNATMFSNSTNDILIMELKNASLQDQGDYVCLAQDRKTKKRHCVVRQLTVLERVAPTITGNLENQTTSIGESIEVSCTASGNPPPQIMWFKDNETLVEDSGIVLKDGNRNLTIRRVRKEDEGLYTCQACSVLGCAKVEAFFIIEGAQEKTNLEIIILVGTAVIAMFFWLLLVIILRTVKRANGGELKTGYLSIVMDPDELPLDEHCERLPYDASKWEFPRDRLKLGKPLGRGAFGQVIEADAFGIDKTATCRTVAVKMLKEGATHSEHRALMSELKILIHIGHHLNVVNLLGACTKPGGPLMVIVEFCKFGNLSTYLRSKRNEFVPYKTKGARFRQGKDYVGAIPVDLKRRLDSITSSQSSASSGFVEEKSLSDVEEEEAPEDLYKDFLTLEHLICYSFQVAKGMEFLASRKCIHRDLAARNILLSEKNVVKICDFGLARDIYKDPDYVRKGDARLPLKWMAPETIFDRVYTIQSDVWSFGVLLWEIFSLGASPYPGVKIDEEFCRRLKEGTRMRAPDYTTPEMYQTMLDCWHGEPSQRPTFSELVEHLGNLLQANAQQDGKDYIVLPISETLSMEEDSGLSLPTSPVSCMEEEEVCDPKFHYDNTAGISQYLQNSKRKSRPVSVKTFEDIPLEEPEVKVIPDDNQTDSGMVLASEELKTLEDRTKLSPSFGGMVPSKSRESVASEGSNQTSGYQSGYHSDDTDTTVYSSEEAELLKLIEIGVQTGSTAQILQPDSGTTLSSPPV
Sequence of BRAF (P15056 whole entry): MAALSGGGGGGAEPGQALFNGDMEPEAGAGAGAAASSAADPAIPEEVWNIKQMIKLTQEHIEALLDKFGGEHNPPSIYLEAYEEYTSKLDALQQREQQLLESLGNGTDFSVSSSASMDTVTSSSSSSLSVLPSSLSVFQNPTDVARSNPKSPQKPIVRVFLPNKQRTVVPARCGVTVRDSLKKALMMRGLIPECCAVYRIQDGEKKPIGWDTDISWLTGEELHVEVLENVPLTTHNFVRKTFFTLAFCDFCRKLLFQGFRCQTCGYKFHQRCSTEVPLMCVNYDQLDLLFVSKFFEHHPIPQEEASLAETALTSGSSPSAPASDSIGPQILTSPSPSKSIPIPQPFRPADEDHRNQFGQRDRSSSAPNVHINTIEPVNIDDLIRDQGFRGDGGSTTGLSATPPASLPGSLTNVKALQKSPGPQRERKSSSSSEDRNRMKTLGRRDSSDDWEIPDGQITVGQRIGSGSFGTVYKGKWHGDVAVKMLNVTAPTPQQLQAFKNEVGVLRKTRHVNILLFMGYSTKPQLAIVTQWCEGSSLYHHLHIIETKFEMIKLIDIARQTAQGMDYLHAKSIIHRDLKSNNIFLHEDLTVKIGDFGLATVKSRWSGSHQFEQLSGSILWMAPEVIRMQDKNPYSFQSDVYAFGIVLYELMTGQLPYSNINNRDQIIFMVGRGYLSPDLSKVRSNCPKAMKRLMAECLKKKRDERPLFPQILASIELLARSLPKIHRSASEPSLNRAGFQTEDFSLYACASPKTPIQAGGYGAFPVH
Sequence of COT (P41279 whole entry): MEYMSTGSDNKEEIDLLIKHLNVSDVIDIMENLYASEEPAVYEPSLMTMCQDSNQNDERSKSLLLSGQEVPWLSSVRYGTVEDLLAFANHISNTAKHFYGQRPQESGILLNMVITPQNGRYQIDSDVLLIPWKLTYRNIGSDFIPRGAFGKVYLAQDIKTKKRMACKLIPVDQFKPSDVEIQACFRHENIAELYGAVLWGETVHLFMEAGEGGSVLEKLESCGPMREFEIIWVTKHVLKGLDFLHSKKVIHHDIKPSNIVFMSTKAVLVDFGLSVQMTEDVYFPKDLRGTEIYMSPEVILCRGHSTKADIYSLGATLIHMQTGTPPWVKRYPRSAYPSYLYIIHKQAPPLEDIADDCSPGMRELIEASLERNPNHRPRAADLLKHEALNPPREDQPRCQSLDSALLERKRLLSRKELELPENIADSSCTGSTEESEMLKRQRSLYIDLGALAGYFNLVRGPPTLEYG
Sequence of p38α (Q16539 whole entry): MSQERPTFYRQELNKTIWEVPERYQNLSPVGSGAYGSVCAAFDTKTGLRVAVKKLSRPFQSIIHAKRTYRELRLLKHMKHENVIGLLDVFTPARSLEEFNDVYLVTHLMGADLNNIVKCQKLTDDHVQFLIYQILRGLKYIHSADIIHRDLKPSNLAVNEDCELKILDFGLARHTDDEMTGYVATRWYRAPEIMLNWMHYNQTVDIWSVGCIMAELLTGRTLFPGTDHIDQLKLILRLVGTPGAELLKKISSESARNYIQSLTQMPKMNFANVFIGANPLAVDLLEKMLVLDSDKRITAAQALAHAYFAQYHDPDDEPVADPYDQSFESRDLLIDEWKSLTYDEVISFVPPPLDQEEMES
Sequence of PDGFRβ (P09619 33-1106): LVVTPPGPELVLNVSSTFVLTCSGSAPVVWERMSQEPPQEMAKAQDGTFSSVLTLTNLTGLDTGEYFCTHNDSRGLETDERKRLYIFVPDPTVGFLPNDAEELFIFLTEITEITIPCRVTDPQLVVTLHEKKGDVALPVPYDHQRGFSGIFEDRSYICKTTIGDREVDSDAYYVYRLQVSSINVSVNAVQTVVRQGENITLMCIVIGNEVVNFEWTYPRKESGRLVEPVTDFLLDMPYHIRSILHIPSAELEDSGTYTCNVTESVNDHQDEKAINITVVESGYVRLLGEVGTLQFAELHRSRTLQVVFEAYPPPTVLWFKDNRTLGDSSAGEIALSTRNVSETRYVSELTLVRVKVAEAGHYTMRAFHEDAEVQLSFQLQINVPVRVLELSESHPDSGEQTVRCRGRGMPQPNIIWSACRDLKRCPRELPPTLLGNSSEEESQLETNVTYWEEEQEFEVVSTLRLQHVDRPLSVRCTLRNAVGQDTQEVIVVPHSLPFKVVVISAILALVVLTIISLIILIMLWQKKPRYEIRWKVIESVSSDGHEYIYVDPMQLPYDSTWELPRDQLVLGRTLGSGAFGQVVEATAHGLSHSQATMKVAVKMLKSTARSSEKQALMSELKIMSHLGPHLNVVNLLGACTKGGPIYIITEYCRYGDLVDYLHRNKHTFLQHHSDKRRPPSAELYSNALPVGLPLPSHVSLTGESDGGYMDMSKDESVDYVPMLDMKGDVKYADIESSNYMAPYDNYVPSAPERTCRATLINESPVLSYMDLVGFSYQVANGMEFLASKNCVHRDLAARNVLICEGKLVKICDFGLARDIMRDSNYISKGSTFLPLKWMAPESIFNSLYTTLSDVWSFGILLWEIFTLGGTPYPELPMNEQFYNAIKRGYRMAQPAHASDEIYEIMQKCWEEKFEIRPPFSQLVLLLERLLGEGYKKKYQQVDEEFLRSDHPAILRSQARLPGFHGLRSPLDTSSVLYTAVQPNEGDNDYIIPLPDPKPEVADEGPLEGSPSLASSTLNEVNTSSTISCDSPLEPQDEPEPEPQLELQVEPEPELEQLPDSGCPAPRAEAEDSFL
Sequence of ^T529N,V600EBRAF (P15056 whole entry T529N/V600E): as the sequence (P15056 whole entry) above, with T529N, V600E counted along it
Sequence of SRC (P12931 whole entry): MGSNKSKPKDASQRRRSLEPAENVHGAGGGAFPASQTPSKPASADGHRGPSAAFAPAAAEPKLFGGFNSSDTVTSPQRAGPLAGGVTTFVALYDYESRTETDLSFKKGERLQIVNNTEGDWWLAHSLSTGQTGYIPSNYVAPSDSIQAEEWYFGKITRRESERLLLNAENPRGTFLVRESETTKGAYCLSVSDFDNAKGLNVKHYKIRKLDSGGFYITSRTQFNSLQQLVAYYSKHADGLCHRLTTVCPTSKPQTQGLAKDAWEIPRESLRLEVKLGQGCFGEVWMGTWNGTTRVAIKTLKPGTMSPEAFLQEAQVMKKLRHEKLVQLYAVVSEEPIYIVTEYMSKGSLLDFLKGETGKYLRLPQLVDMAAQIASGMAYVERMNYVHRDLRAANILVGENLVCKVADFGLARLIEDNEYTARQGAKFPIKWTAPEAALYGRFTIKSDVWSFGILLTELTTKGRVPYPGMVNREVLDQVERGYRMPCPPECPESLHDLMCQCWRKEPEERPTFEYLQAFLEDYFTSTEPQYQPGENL
Sequence of ^V600EBRAF (P15056 whole entry V600E): as the sequence (P15056 whole entry) above, with V600E counted along it
Sequence of CRAF (P04049 306-648 Y340D/Y341D limits assumed): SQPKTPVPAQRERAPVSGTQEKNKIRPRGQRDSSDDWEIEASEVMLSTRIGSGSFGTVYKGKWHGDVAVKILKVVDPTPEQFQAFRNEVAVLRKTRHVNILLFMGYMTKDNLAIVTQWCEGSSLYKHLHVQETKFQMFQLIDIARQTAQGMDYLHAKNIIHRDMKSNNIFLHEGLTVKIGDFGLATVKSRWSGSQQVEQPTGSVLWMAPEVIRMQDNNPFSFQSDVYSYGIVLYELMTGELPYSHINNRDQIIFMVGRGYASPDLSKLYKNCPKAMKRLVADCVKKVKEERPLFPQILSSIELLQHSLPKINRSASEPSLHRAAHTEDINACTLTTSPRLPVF

## CNC(=O)c1cc(Oc2ccc(NC(=O)Nc3ccc(Cl)c(C(F)(F)F)c3)cc2)ccn1 [sorafenib]
^V600EBRAF in cells
  activity against ^V600EBRAF in cells: 2 to 5 µM
  fold less active in cells than against the purified kinase: approximately 100 fold
[1]
  activity against the purified kinase in vitro: 40 nM

## CSc1cc(Oc2ccnc3[nH]c(=O)cnc23)ccc1NC(=O)Nc1cc(C(C)(C)C)nn1-c1ccc(C)cc1 [Compound 1t, 1-(3-tert-butyl-1-p-tolyl-1H-pyrazol-5-yl)-3-(2-(methylthio)-4-(3-oxo-3,4-dihydropyrido[2,3-b]pyrazin-8-yloxy)phenyl)urea]
[2]
  MEK and ERK phosphorylation / cyclin D1 response: no such responses are observed
CRAF
  IC50: 12 nM
Tolerability in mice; 10 and 20 mg/kg/d p.o. for 4 d, body weight monitored a further 27 d
  adverse effects / body weight: No adverse effects were observed
Tolerability in mice; [16]
  body weight loss: less than 10%
  deaths: does not cause any deaths
BRAF
  IC50: 81 nM
BRAF; SelectScreen Panel
  fold less active against wildtype BRAF than against ^V600EBRAF: more than 6 fold
^V600EBRAF
  IC50: 13 nM
Panel of 80 kinases
  inhibition of kinases in an 80 kinase panel: failed to inhibit most of the kinases
VEGFR1
  IC50: 5160 nM
VEGFR2
  IC50: 1000 nM
VEGFR2; SelectScreen Panel
  fold less active against VEGFR2/KDR than against ^V600EBRAF: more than 50 fold
SRC
  IC50: 23 nM
[3]
  tumor growth inhibition: No inhibition of tumor growth
[4]
  increase in MEK phosphorylation: 2 fold
[5]
  concentration inhibiting MEK and ERK phosphorylation: 10 to 100 nM
[6]
  inhibition at 1 µM: 21%
SKMEL23 cells
  sensitivity relative to the other BRAF/RAS wildtype cells: considerably more sensitive
^T529N,V600EBRAF
  inhibition of ^T529N,V600EBRAF kinase activity: not inhibited
p38γ
  IC50: 1020 nM
[7]
  growth inhibition: relatively ineffective
Pharmacokinetics in mice; female, BALB/cAnNCrl, mouse, femoral muscle
  concentration at 18 h: > 3 µM
Pharmacokinetics in mice; [17]
  clearance: 0.00667 mL/min
  half-life: 6.8 h
Pharmacokinetics in mice; female, BALB/cAnNCrl, mouse, plasma
  concentration at 18 h: > 19 µM
Pharmacokinetics in mice; mice
  plasma concentration relative to average GI50 for BRAF mutant cancer cell lines: over 100 fold
COT
  IC50: > 10000 nM
FGFR1
  IC50: 2580 nM
[8]
  effect on MEK and ERK phosphorylation: profound increase
[9]
  tumor growth inhibition: 50%
[10]
  inhibition at 1 µM: 96%
[11]
  sensitivity relative to the majority of the other BRAF mutant cell lines: less sensitive
PDGFRβ
  IC50: 2430 nM
SW620 cells
  effect on proliferation: small increase in proliferation
LCK
  IC50: 6 nM
MET
  IC50: > 10000 nM
RET
  IC50: 4860 nM
[12]
  growth inhibition: inhibits the growth
[13]
  inhibition of DNA synthesis: profound inhibition
[14]
  cellular potency relative to inhibition of recombinant ^V600EBRAF in vitro: approximately 4 fold
[15]
  inhibition of MEK phosphorylation: observed
KIT
  IC50: > 10000 nM
p38α
  IC50: 285 nM
PDGFRα
  IC50: 439 nM
